From PubChem BioAssay
CSN inh: CSN deneddylation inhibition | inhibition, % at 12.5 µM | Purified CSN, SCF-Nedd8-OG deneddylation, fluorescence polarization | AID 651999 | actives 0.38% (n = 360,000) | Q92905;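 active = pattern-corrected inhibition above about 35%, with an unprinted fluorescence ratio check between 0.5 and 1.5, limit read from the data, passing the limit was not always enough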;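 also: 0% = enzyme with substrate and 100% = substrate without enzyme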
Target sequence (Q92905 whole entry, looked up, one chain of several): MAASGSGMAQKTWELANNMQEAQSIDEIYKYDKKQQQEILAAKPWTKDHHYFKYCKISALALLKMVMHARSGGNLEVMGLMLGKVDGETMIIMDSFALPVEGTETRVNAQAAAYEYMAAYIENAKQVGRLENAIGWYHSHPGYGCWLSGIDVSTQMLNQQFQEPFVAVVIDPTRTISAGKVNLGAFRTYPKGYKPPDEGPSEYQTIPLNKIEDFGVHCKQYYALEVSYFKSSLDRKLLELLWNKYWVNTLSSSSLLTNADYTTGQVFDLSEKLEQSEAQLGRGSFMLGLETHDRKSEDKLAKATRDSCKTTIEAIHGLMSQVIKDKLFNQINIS
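Assay system: Purified human Csn5 enzyme expressed in HEK293T cells | Amount: Enzyme 0.24 nM | Measured by: Fluorescence polarization readout | Medium: Tris/NaCl/DTT buffer, pH 7.5 | Compound dosing: One concentration, 12.5 µM, 0.25% DMSO | Times: 90 min incubation of compound, enzyme and substrate at room temperature | Control set: no-enzyme wells high, enzyme-with-substrate wells low | Read-out: % inhibition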
HNF4A DNA FP: change in binding of human HNF4 alpha to DNA; P41235; HNF4a-FITC DNA binding, fluorescence polarization, 1 h; activity change, % at 10 µM; actives 0.3% (n = 360,000); in the data active = activity change above about 30%, passing the limit was not always enough
Rpn11 inh: blocks the human proteasome subunit Rpn11; O00487; human 26S proteasome, Ub4-pepOG fluorescence polarization; 20S core pre-blocked with epoxomicin; calls only at 20 µM; actives 0.59% (n = 360,000);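 active = inhibition at 20 µM, scaled to each plate's controls, above about 33%, limit read from the data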
PKA-R2B act: activates the human PKA-R2B holoenzyme complex; P22694+P31323; PKA-R2B holoenzyme dissociation, Cy5-IP20 fluorescence polarization; R2B truncated from residue 108, S112A mutant; 0% DMSO only, 100% 113 µM cGMP; activation, % at 11.4 µM; actives 0.079% (n = 340,000);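 active = activation above a cutoff set at the mean over all compounds plus 3 SD, cut at about 18% in these data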;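 also: higher means more holoenzyme dissociation and a rise in polarization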
PKA-R1A act: activates the PKA-R1A holoenzyme complex; P00514+P68181; PKA-R1A dissociation, Cy5-IP20 fluorescence polarization; scaled: DMSO 0%, 113 µM cGMP 100%; activation, % at 11.4 µM; actives 0.083% (n = 340,000);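 active = percent activation above the mean of all tested compounds plus 3 SD, cut at about 19% in these data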;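 also: higher means more PKAc released from R1A so a rise in polarization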
TPT1 inhibitor: C. albicans TPT1 enzyme inhibition; recombinant caTPT1, FP RNA substrate dephosphorylation; inhibition, % at 5 µM; actives 0.81% (n = 300,000);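 active = inhibition above the mean of all tested compounds plus 3 SD, set per screening campaign, cut at about 24% in these data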;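 also: plate controls were DMSO alone for no effect and ferristatin control at 100 nM for full effect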
Numbers without * were called inactive; i = inactive; . = not tested or not shown; + = active, no number. In the library only some 1.6% were active in any assay of this set; here they are far more common.

SMILES	CSN inh	HNF4A DNA FP	Rpn11 inh	PKA-R2B act	PKA-R1A act	TPT1 inhibitor
CN(C)c1ccc(N/C(N)=N/c2nc(C(F)(F)F)cc(C(F)(F)F)n2)cc1	-3.0	-1.5	i	0.4	-4.3	-1.3
COc1ccc(N2C[C@H](CSC)[C@@H](CC(=O)Nc3ccccc3)C2=O)cc1	1.8	1.0	i	-15.1	2.7	.
O=C(NC1CCN(S(=O)(=O)c2ccccc2F)CC1)c1ccco1	-2.1	0.7	i	-1.0	6.2	-3.6
CCCN1C(=O)/C(=C/c2c(NCCCOCC)nc3c(C)cccn3c2=O)SC1=S	37.8*	50.2*	+	-9.0	-0.7	.
N#Cc1cc([N+](=O)[O-])ccc1NC(=O)COC(=O)C1CC2CCCC(C1)C2=O (stereo unspecified)	1.7	-3.2	i	5.3	-3.3	1.3
COc1ccc(NS(=O)(=O)c2cccc(C(=O)NCc3ccco3)c2)cc1	4.1	-3.4	i	-4.6	11.4	0.5
N#C/C(=C\c1cn(CCOc2ccccc2)c2ccccc12)C(=O)NCC1CCCO1 (stereo unspecified)	-5.7	-3.3	i	-2.3	1.5	-2.2
N#Cc1c(NC(=O)c2ccccc2Cl)n(Cc2ccccc2)c2nc3ccccc3nc12	74.0*	72.6*	+	-6.0	-8.9	16.8
CC(=O)Oc1ccc(C(=O)Nc2cccc(C(=O)c3cccc(NC(=O)c4ccc(OC(C)=O)cc4)c3)c2)cc1	108.3*	12.3	i	4.4	4.0	-0.2
Cc1ccc(OCC(COCc2ccccc2)NC(C)C)cc1 (stereo unspecified)	-2.0	4.7	i	-11.4	1.9	0.2
Cc1cc(/C=C(\C#N)C(=O)N2CCOCC2)c(C)n1C1CCCC1	110.0*	7.0	i	12.0	4.8	-0.6
COc1ccccc1-c1ccc(/C=C2/C=C(C)OC2=O)o1	12.2	8.2	i	0.0	-0.3	13.0
COc1cc(C)nc2nc(SCc3ccccc3)nn12	2.2	-2.0	i	10.0	-1.6	1.5
O=C(Nc1ccc(OCC(=O)N2CCOCC2)cc1)c1cncc(Br)c1	80.3*	0.0	i	-1.3	-2.6	0.2
Cc1ccccc1NC(=O)CSc1ccsc1[N+](=O)[O-]	35.0*	-36.1	i	-8.7	8.2	2.9
Cn1c(=O)c2c(nc(CN3CCN(c4ccc(F)cc4)CC3)n2CCN2CCOCC2)n(C)c1=O	1.5	74.9*	i	-8.4	-4.0	-2.9
O=C(CC(=O)c1ccccc1)Nc1ccc(Cl)cc1	0.4	41.8*	i	-5.3	-3.1	-3.4
Cc1ccc(-n2nc(-c3ccco3)cc2C(=O)O)cc1	37.7*	-44.7	i	6.2	4.4	2.4
O=C(CSCc1ccc(Cl)cc1)Nc1ccc(O)cc1C(=O)O	-1.7	-2.4	i	-8.5	-1.5	-5.3
CCOC(=O)/C(C#N)=N\Nc1cc(Cl)ccc1OC	23.5	74.9*	i	7.7	-3.9	7.1
COc1cc(CNCCO)ccc1OCCc1ccccc1	0.5	-2.0	i	-0.9	7.2	-6.4
CC(=O)NC(c1cccs1)c1cc([N+](=O)[O-])c2cccnc2c1O (stereo unspecified)	-1.5	-0.3	+	-3.6	-7.2	4.3
CCOC(=O)N1CCc2c(sc(NC(=O)c3ccc(S(=O)(=O)N4CCCC4)cc3)c2C#N)C1	15.7	22.6	+	1.9	2.1	19.5
COc1cc(OC)cc(C(=O)NNC(=O)CCNC(=O)c2ccc(Br)cc2)c1	-2.4	0.6	i	1.1	0.3	.
Cc1nc([N+](=O)[O-])cn1CC(=O)c1ccc(F)cc1	-5.7	76.8*	i	2.1	1.7	-3.7
COc1ccc(-c2cc(C#N)nc(N3CCNCC3)n2)cc1	2.7	43.1*	i	-0.5	-2.5	-2.9
COC(=O)c1c(NC(C)=O)sc2c1CCCCC2	104.3*	2.1	i	7.2	-7.0	-1.1
O=C(Nc1cccc(S(=O)(=O)NC2=NCCCCC2)c1)c1cc(-c2ccco2)nc2ccccc12	50.8	-33.3	+	-6.5	8.5	1.6
O=C(N/N=C/c1ccc(F)cc1)c1cc(-c2ccc3c(c2)OCO3)n[nH]1	4.6	3.2	i	7.3	-1.9	-1.6
CCN=C1NN=C(c2ccc(C)cc2)CS1	2.7	14.4	+	-4.0	-14.2	19.6
